Active and inactive are the calls of the source. No cut-off for these calls is given here.
How the values were obtained:
[1] = molecular target: Protein arginine N-methyltransferase 8 (Homo sapiens, UniProt Q9NR22); assay: Inhibition of N-terminal GST tagged full-length human PRMT8 expressed in Escherichia coli (BL21(DE3) pre-incubated for 30 mins before addition of a [3H]SAM and peptide mix
[2] = molecular target: T1, Protein arginine N-methyltransferase 6 (Homo sapiens, UniProt Q96LA8); assay: Inhibition of FLAG and hexa-histidine tagged full-length human PRMT6 expressed in HEK293F cells pre-incubated for 30 mins before addition of a [3H]SAM and peptide mix; type: cell-based
T1 sequence (Q96LA8 whole entry): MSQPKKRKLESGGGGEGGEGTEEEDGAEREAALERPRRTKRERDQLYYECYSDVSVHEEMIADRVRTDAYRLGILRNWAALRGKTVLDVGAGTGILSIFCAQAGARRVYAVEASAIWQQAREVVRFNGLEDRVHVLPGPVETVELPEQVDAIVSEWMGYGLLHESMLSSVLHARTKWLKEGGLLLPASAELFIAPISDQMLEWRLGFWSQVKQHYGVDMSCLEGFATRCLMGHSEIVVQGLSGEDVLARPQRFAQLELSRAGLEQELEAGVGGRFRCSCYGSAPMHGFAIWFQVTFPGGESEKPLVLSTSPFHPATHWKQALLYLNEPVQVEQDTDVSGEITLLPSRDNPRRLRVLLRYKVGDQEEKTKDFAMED

[3] = molecular target: T1, Protein arginine N-methyltransferase 6; assay: Inhibition of his-tagged PRMT6 (unknown origin) expressed in human A375 cells assessed as reduction in H3R2 methylation at 0.01 to 20 uM incubated for 48 hrs by Western blot method; type: cell-based, A-375
[4] = Tmax in Sprague-Dawley rat at 5 mg/kg, sc by LC-MS/MS method; type: ADME, organism-based; settings: in vivo
[5] = test system: A-375; assay: Effect on PRMT6 expression in human A375 cells transfected with his-tagged PRMT6 at 0.01 to 20 uM incubated for 48 hrs by Western blot method; type: functional, cell-based
How it was run: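 A375 cells were transfected with a PRMT6 expression construct, with empty vector as the control, and PRMT6 was overexpressed for 48 h. Compound exposure also lasted 48 h. PRMT6 protein levels were then checked in the treated cells.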

[6] = AUC (0 to t) in Sprague-Dawley rat at 5 mg/kg, sc by LC-MS/MS method; type: ADME, organism-based; settings: in vivo
[7] = Volume of distribution at steady state in Sprague-Dawley rat at 1 mg/kg, iv administered as single dose by LC-MS/MS method; type: ADME, organism-based; settings: in vivo, read-out: Vdss
[8] = Terminal half life in Sprague-Dawley rat at 1 mg/kg, iv administered as single dose by LC-MS/MS method; type: ADME, organism-based; settings: in vivo, read-out: beta t1/2 (converted)
[9] = AUC (0 to infinity) in Sprague-Dawley rat at 1 mg/kg, iv administered as single dose by LC-MS/MS method; type: ADME, organism-based; set-up: dose 1 mg/kg, route intravenous, time infinity; settings: in vivo
[10] = AUC (0 to infinity) in Sprague-Dawley rat at 5 mg/kg, sc by LC-MS/MS method; type: ADME, organism-based; set-up: dose 5 mg/kg, route subcutaneous, time infinity; settings: in vivo
[11] = Cmax in Sprague-Dawley rat at 5 mg/kg, sc by LC-MS/MS method; type: ADME, organism-based; set-up: dose 5 mg/kg, route subcutaneous; settings: in vivo
[12] = test system: Rattus norvegicus; assay: Time above biochemical PRMT6 IC50 in Sprague-Dawley rat at 5 mg/kg, sc by LC-MS/MS method
[13] = Terminal half life in Sprague-Dawley rat at 5 mg/kg, sc by LC-MS/MS method; type: ADME, organism-based; settings: in vivo, read-out: beta t1/2 (converted)
[14] = Clearance in Sprague-Dawley rat at 1 mg/kg, iv administered as single dose by LC-MS/MS method; type: ADME, organism-based; settings: in vivo
[15] = Oral bioavailability in rat; type: ADME, organism-based; settings: in vivo
[16] = Unbound fraction in human plasma at 1 uM at 37 degC by equilibrium dialysis and LC-MS/MS method; type: ADME, cell-free
[17] = Unbound fraction in Sprague-Dawley rat plasma at 1 uM at 37 degC by equilibrium dialysis and LC-MS/MS method; type: ADME, cell-free
[18] = AUC (0 to t) in Sprague-Dawley rat at 1 mg/kg, iv administered as single dose by LC-MS/MS method; type: ADME, organism-based; settings: in vivo
[19] = Permeability of the compound at 10 uM at pH 7.4 by LC-MS/MS based PAMPA method; type: physicochemical; settings: read-out: permeability
[20] = Bioavailability in Sprague-Dawley rat at 5 mg/kg, sc by LC-MS/MS method; type: ADME, organism-based; settings: in vivo
[21] = molecular target: T2, Protein arginine N-methyltransferase 1 (Homo sapiens, UniProt Q99873); assay: Inhibition of PRMT1 in human A375 cells assessed as effect on monomethyl R*GG motif methylation at 0.01 to 20 uM incubated for 48 hrs by Western blot method; type: cell-based, A-375
T2 sequence (Q99873 whole entry): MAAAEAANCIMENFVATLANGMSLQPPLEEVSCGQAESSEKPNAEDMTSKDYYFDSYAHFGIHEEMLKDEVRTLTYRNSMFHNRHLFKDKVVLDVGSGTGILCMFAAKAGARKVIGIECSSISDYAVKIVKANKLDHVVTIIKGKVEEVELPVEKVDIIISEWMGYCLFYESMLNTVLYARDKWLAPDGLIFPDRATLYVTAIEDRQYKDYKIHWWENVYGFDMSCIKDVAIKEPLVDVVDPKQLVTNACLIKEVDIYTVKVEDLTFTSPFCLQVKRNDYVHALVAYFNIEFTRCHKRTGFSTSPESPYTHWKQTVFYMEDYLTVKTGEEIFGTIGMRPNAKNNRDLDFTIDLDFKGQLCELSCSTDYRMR

[22] = molecular target: T2, Protein arginine N-methyltransferase 1; assay: Inhibition of N-terminal GST tagged full-length human PRMT1 expressed in high five insect cells pre-incubated for 30 mins before addition of a [3H]SAM and peptide mix

Sequence of Protein arginine N-methyltransferase 8 (Q9NR22 whole entry): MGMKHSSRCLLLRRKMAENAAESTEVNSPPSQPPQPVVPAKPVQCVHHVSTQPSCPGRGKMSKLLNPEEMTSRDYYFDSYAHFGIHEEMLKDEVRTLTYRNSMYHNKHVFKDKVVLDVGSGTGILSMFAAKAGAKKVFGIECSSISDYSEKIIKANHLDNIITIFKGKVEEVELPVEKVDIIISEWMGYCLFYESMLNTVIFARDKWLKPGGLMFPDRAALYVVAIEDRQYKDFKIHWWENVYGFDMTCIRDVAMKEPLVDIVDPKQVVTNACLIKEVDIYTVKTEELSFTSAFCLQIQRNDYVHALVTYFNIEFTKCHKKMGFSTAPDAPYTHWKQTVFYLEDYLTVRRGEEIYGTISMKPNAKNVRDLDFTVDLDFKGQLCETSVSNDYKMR

Compound: CNCCN(C)Cc1n[nH]cc1-c1ccc(Oc2cccc(C(=O)N(C)C)c2)cc1
- IC50 [1]: 347 nM
- IC50 [2]: 2 nM

Compound: CN(CCN)Cc1c[nH]nc1-c1ccc(OCCCN2CCOCC2)cc1
- IC50 [2]: 13 nM

Compound: CC(C)Oc1c(Cl)cc(-c2c[nH]nc2CN(C)CCN)cc1C(F)(F)F
- IC50 [1]: 70 nM
- IC50 [2]: 320 nM

Compound: CNCCN(C)Cc1c[nH]nc1-c1cc(OC(CO)CC(C)C)cc(C(F)(F)F)c1 (stereo not drawn)
- IC50 [3]: > 20000 nM

Compound: CNCCN(C)Cc1c[nH]nc1-c1ccc(Oc2cccc(C(=O)N(C)C)c2)cc1
- IC50 [1]: 179 nM
- IC50 [2]: 3 nM

Compound: CNCCN(C)Cc1c[nH]nc1-c1ccc(OC(C)C)cc1
- IC50 [2]: 11 nM

Compound: CC(C)Oc1ccc(-c2[nH]ncc2CN(C)CCN)cc1Cl
- IC50 [2]: 8 nM

Compound: CNCCN(C)Cc1cn[nH]c1-c1ccc(OC(C)C)c(Cl)c1
- IC50 [2]: 10 nM

Compound: CNCCN(C)Cc1c[nH]nc1-c1ccc(O[C@H]2C[C@H](OCCC3CCOCC3)C2)cc1
- Tmax [4]: 0.444 h
- Activity [5]: inactive
- AUC(0-t) [6]: 2460 ng·h/mL
- Vd [7]: 11.1 L/kg
- half-life [8]: 8.54 h
- AUC(0-inf) [9]: 846 ng·h/mL
- AUC(0-inf) [10]: 2780 ng·h/mL
- Cmax [11]: 844 ng/mL
- Time [12]: > 12 h
- half-life [13]: 9.19 h
- clearance [14]: 19.7 mL/min/kg
- bioavailability [15]: < 5%
- IC50 [3]: 637 nM
- fraction unbound at 1 µM [16]: 0.52
- fraction unbound at 1 µM [17]: 0.51
- AUC(0-t) [18]: 745 ng·h/mL
- Papp at 10 µM [19]: 0.1 ×10⁻⁶ cm/s
- bioavailability [20]: 65.6%
- IC50 [21]: 7100 nM

Compound: CNCCN(C)Cc1c[nH]nc1-c1cc(OCCC2CCCCC2)cc(C(F)(F)F)c1
- IC50 [1]: 21 nM
- IC50 [2]: 461 nM

Compound: CNCCN(C)Cc1cn[nH]c1-c1ccc(OC(CO)C(C)C)cc1 (stereo not drawn)
- IC50 [22]: 27 nM

Compound: CCOc1ccc(-c2[nH]ncc2CN(C)CCNC)cc1
- IC50 [2]: 25 nM

Compound: CNCCN(C)Cc1n[nH]cc1-c1ccc(Oc2ccccc2C(=O)NC)cc1
- IC50 [1]: 65 nM
- IC50 [2]: 5 nM

Compound: CNCCN(C)Cc1c[nH]nc1-c1cc(OCCc2ccccc2)cc(C(F)(F)F)c1
- IC50 [1]: 23 nM
- IC50 [2]: 327 nM
